Data reported in ChEMBL document CHEMBL4152320, “Discovery and development of novel salicylate synthase (MbtI) furanic inhibitors as antitubercular agents” (Eur J Med Chem, 2018).
Active and inactive are the calls of the source. The rule behind the calls is not given here.

Assays:
[1] = system: Mycobacterium tuberculosis variant bovis BCG; assay: Inhibition of Mycobacterium bovis BCG salicylate synthase assessed as removal of iron after 15 days by CAS assay
How it was run: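 Same BCG culture in chelated Sauton's with compound, 15 days at 37 °C. Supernatant mixed 1:1 with Universal CAS solution, 10 min room temperature, A630 read; siderophore units = (Ar − As)/Ar × 100, Ar being blank medium with CAS.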

[2] = system: Mycobacterium tuberculosis variant bovis BCG; assay: Inhibition of Mycobacterium bovis BCG salicylate synthase assessed as reduction in mycobactin production after 15 days
How it was run: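 M. bovis BCG grown in 7H9, subcultured in chelated Sauton's, diluted 1:1000 into chelated Sauton's with sub-lethal compound concentrations; 15 days at 37 °C. Pelleted cells extracted in ethanol overnight, 0.1 M FeCl3 in ethanol added until colour stable, 1 h room temperature; mycobactins isolated and quantified.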

**Q.** With `O=C(O)c1ccc(-c2ccc([N+](=O)[O-])cc2)o1` as the compound, how does the inhibition [1] read?
**A.** Dose-dependent effect

**Q.** And the inhibition [2]?
**A.** Active
